32 compounds from ChEMBL document CHEMBL1142273, “SAR studies of capsazepinoid bronchodilators 3: The thiourea part (coupling region) and the 2-(4-chlorophenyl)ethyl moiety (C-region)” (Bioorg Med Chem, 2008) can be followed below.

The species entered for test [1] is Homo sapiens. As to the kind of experiment: Bronchorelaxing effect in leukotriene D4-contracted human lung small airways model assessed as remaining contraction at 10 uM relative to control. In kind it is functional. Summed up:
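Human small airways (0.5–1.5 mm diameter) from lobectomy tissue, stretched to 1.2 mN and accepted when two control LTD4 contractions differed by under 10%. Test substance at 10 µM was present for one whole cycle: 1 h LTD4-free PSS, then 30 min with 10 nM LTD4. The contraction was compared with the preceding one and given as % remaining, mean ± SEM. Paired preparations per chamber were averaged.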

For test [2], the species on record is Homo sapiens. As to the kind of experiment: Bronchorelaxing effect in leukotriene D4-contracted small human lung small airways model assessed as remaining contraction at 1 uM after 3 hrs relative to control.
Test [3] is filed under the species Homo sapiens. As to the kind of experiment: Bronchorelaxing effect in leukotriene D4-contracted small human lung small airways model assessed as remaining contraction at 1 uM after 6 hrs relative to control.
For test [4], the species on record is Homo sapiens. As to the kind of experiment: Bronchorelaxing effect in leukotriene D4-contracted small human lung small airways model assessed as remaining contraction at 1 uM after 1.5 hrs relative to control.
Test [5] is filed under the species Homo sapiens. In words: Bronchorelaxing effect in leukotriene D4-contracted small human lung small airways model assessed as remaining contraction at 1 uM after 4.5 hrs relative to control.

Take `Oc1cc2c(cc1O)CN(C(=S)NCCc1ccc(Br)cc1)CCC2`: the Activity in the test filed under Homo sapiens [1] is 67%.
On to `Oc1ccc(CCNC(=S)N2CCc3c(Cl)c(O)c(O)c(Cl)c3C2)cc1`, for which, in the test filed under Homo sapiens [1], the Activity amounted to 22%.
On the same count and under the same terms, in the case of `O=C(NCCc1ccc(Cl)cc1)C1CCc2cc(O)ccc2C1` (centres undefined) it was 78%; in that of `Oc1cc2c(cc1O)CN(C(=S)NCCc1ccc(F)cc1)CCC2`, 68%; in that of `O=C(CCCc1ccc(Cl)cc1)N1CCCc2cc(O)c(O)cc2C1`, 54%.
For `Oc1c(O)c(Cl)c2c(c1Cl)CCN(C(=S)NCCc1ccccc1Cl)C2`, the Activity in the test listed under Homo sapiens [1] is 10%.
Same read-out and setting: next, `O=C(NCCc1ccc(Cl)cc1)N1CCCc2cc(O)c(O)cc2C1`: 73%; `Oc1cc2c(cc1O)CN(C(=S)NCCc1cccc(Cl)c1)CCC2`: 76%.
Still for that read-out and setting: next, `Oc1c(O)c(Cl)c2c(c1Cl)CCN(C(=S)NCCc1cccnc1)C2`: 30%; `CCCCCCCCNC(=S)N1CCCc2cc(O)c(O)cc2C1`: 69%.
The same measure, in the same setting: in the case of `CC(C)(C)c1ccc(CCNC(=S)N2CCCc3cc(O)c(O)cc3C2)cc1` it was 80%; in that of `O=C(NCCc1ccc(Cl)cc1)c1ccc2cc(O)ccc2c1`, 90%; in that of `O=C(NCCc1ccc(Cl)cc1)N1CCc2cc(O)c(O)cc2C1`, 69%.
Regarding `CCCCCCCCNC(=S)N1CCc2c(Cl)c(O)c(O)c(Cl)c2C1`, the Activity in the test listed under Homo sapiens [1] is 69%.
On to `Oc1c(O)c(Cl)c2c(c1Cl)CCN(C(=S)NCCCc1ccccc1)C2`, for which, in the test listed under Homo sapiens [1], the Activity is 11%.
Still for that read-out and setting: in the case of `Oc1c(O)c(Cl)c2c(c1Cl)CCN(C(=S)NCc1ccccc1)C2` it was 10%; in that of `Oc1c(O)c(Cl)c2c(c1Cl)CCN(C(=S)NCCc1ccc(F)cc1)C2`, 6%; in that of `Oc1c(O)c(Cl)c2c(c1Cl)CCN(C(=S)NCc1ccc(Cl)cc1)C2`, 19%.
The same measure, in the same setting: next, `Oc1c(O)c(Cl)c2c(c1Cl)CCN(C(=S)NCCc1ccc(Br)cc1)C2`: 17%; `Oc1c(O)c(Cl)c2c(c1Cl)CCN(C(=S)NCCc1ccccn1)C2`: 26%.
As for `Oc1cc2c(cc1O)CN(C(=S)NCCc1ccccc1Cl)CCC2`, in the test filed under Homo sapiens [1], the Activity worked out at 56%.
Turning to `Oc1c(O)c(Cl)c2c(c1Cl)CCN(C(=S)NCCc1ccncc1)C2`, the Activity in the test listed under Homo sapiens [1] is 33%.
The same measure, in the same setting: next, `O=C(CCCc1ccc(Cl)cc1)N1CCc2cc(O)c(O)cc2C1`: 47%.
With `O=C(CCCc1ccc(Cl)cc1)N1CCc2c(Cl)c(O)c(O)c(Cl)c2C1`, the Activity in the test listed under Homo sapiens [2] was 65%; in the test filed under Homo sapiens [3] it was 45%; in the test filed under Homo sapiens [1], 16%; in the test filed under Homo sapiens [4], 80%; in the test filed under Homo sapiens [5] it was 55%.
For `O=C(NCCc1ccc(Cl)cc1)N1CCc2c(Cl)c(O)c(O)c(Cl)c2C1` the same measures were 81%, 71%, 16%, 91% and 78%.
Turning to `Oc1cc2c(cc1O)CN(C(=S)NCCCc1ccccc1)CCC2`, the Activity in the test filed under Homo sapiens [1] amounted to 84%.
On the same count and under the same terms, next, `Oc1c(O)c(Cl)c2c(c1Cl)CCN(C(=S)NCCc1cccc(Cl)c1)C2`: 27%; `Oc1cc2c(cc1O)CN(C(=S)NCCc1ccccc1)CCC2`: 71%.
Still for that read-out and setting: next, `Oc1cc2c(cc1O)CN(C(=S)NCc1ccc(Cl)cc1)CCC2`: 70%.
On to `Oc1c(O)c(Cl)c2c(c1Cl)CCN(C(=S)NCCc1ccc(Cl)cc1)C2`, for which the Activity was 57% in the test filed under Homo sapiens [2]; 32% in the test listed under Homo sapiens [3]; 14% in the test listed under Homo sapiens [1]; 79% in the test listed under Homo sapiens [4]; 44% in the test listed under Homo sapiens [5].
Turning to `CC(C)(C)c1ccc(CCNC(=S)N2CCc3c(Cl)c(O)c(O)c(Cl)c3C2)cc1`, the Activity in the test listed under Homo sapiens [1] is 69%.
Same read-out and setting: in the case of `Oc1c(O)c(Cl)c2c(c1Cl)CCN(C(=S)NCCc1ccccc1)C2` it was 8%.
